From ChEMBL document CHEMBL1125769 (J Med Chem, 1991)
“And” between values parts separate entries of the source, which are not always exact repeats. Equal values may be shown once. Square brackets hold non-standard residues; d marks the D form. Peptide text beside a SMILES is read from it. NMeA = CN[C@@H](C)C(=O)O; Ac5c = NC1(C(=O)O)CCCC1; Aib = CC(C)(N)C(=O)O; Sar = CNCC(=O)O

How the values were obtained:
[1] = target: T1, Angiotensin II receptor (Rattus norvegicus) (UniProt P29089+P25095+P35351); assay: In vivo agonist activity expressed as percent activity relative to angiotensin II in rat blood pressure assay.; assay type: functional, organism-based
Method in brief: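 Rat blood pressure (pressor) assay in vivo, after Regoli et al.; ANG II-like activity given as percent activity relative to ANG II; n = 5.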

Angiotensin II receptor = target: T2, Angiotensin II receptor (Rattus norvegicus, UniProt P29089+P25095+P35351); assay: In vitro antagonist activity (ANG II like) expressed as percent activity relative to ANG II in rabbit aorta strip assay.; assay type: functional, tissue-based
T2 sequence (P29089 whole entry): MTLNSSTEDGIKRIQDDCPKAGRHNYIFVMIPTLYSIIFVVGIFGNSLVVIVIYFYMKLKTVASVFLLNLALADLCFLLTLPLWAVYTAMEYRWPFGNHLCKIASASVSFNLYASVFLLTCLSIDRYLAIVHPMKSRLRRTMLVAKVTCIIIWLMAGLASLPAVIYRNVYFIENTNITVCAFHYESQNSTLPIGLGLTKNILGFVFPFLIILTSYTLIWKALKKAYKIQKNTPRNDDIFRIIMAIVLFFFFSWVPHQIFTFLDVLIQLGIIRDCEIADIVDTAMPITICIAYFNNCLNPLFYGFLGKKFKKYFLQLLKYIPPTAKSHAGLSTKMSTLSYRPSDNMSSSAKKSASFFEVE
T2 sequence (P25095 whole entry): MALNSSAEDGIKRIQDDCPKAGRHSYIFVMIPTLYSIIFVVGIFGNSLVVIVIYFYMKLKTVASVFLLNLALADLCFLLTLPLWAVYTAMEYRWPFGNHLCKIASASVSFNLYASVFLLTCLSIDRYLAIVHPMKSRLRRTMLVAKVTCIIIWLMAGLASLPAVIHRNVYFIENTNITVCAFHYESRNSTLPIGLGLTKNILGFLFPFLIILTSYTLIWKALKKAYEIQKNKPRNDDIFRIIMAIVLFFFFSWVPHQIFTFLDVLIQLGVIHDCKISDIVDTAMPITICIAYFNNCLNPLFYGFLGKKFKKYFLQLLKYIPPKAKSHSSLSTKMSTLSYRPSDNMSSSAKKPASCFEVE
T2 sequence (P35351 whole entry): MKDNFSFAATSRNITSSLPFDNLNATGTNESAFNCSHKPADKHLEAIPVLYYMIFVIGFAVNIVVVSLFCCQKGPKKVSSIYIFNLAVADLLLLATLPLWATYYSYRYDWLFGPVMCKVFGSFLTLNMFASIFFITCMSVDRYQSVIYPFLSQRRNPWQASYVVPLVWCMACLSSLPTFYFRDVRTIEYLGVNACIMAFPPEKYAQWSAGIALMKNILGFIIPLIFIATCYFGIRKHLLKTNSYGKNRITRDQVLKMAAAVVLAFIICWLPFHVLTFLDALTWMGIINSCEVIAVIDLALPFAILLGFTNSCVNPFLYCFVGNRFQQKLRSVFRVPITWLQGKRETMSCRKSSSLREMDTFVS

[2] = target: T1, Angiotensin II receptor (Rattus norvegicus); assay: In vitro agonist activity relative to angiotensin II measured in rabbit aorta strip assay.; assay type: functional, tissue-based
[3] = target: T1, Angiotensin II receptor (Rattus norvegicus); assay: In vivo antagonist activity (ANG II like) expressed by blood pressure increase (mHg) produced by […] iv injection of compound in rats; assay type: functional, organism-based
Method in brief: (§1)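 Rat blood pressure assay after Regoli et al.; residual ANG II-like activity read as mmHg rise in blood pressure following a one microgram intravenous bolus of compound; n = 5.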

Oryctolagus cuniculus = species on record: Oryctolagus cuniculus; assay: In vitro agonist activity expressed as percent activity relative to ANG II was measured in rabbit aorta strip assay; assay type: functional
Rattus norvegicus [4] = assay: In vivo antagonist activity (ANG II like) expressed as blood pressure increase […] produced by […] iv injection of compound in rats; assay type: functional; method in brief: as §1
Rattus norvegicus [5] = assay: in vivo antagonist activity (ANG II like) is expressed by blood pressure increase (mHg) produced by […] iv injection of compound in rats; assay type: functional; method in brief: as §1
Rattus norvegicus [6] = species on record: Rattus norvegicus; assay: In vitro antagonist activity expressed as pA2 was measured in rat uterus

Structure (SMILES)	Activity [1]	pA2 (Angiotensin II receptor)	Activity [2]	ID50 (ng min-1 rat-1) [3]	further results
CC(C)[C@H](NC(=O)[C@H](Cc1ccc(O)cc1)NC(=O)C1(NC(=O)[C@H](CCCN=C(N)N)NC(=O)[C@@H](N)CC(=O)O)CCCC1)C(=O)N[C@@H](Cc1c[nH]cn1)C(=O)NC(C)(C)C(=O)N[C@@H](Cc1ccccc1)C(=O)O (H-DR[Ac5c]YVH[Aib]F-OH)	1%				
CC[C@@H](C)[C@@H](NC(=O)[C@H](Cc1ccc(O)cc1)NC(=O)[C@H](C)N(C)C(=O)[C@H](CCCN=C(N)N)NC(=O)CNC)C(=O)N[C@@H](Cc1c[nH]cn1)C(=O)N1CCC[C@H]1C(=O)NC(Cc1ccccc1)C(=O)O (stereo in doubt)	10%	< 6	0%	100	
CNCC(=O)N[C@@H](CCCN=C(N)N)C(=O)N[C@H](C(=O)N[C@@H](Cc1ccc(O)cc1)C(=O)N1CSC(C)(C)[C@@H]1C(=O)N[C@@H](Cc1c[nH]cn1)C(=O)N1CCC[C@H]1C(=O)N[C@@H](Cc1ccccc1)C(=O)O)C(C)C	100%		250%		
CC[C@H](C)[C@H](NC(=O)[C@H](Cc1ccc(O)cc1)NC(=O)[C@@H](NC(=O)[C@H](CCCN=C(N)N)NC(=O)CNC)C(C)C)C(=O)N[C@@H](Cc1c[nH]cn1)C(=O)N1CCC[C@H]1C(=O)N[C@@H](Cc1ccccc1)C(=O)O	125%		180%		
CC[C@H](C)[C@H](NC(=O)[C@H](Cc1ccc(O)cc1)NC(=O)[C@@H](NC(=O)[C@H](CCCN=C(N)N)NC(=O)CNC)C(C)C)C(=O)N[C@@H](Cc1c[nH]cn1)C(=O)N1CCC[C@H]1C(=O)N[C@@H](C)C(=O)O	15.1% and 10%		0.5%		Activity (Oryctolagus cuniculus): 0%; ID50 (Rattus norvegicus [4]): 7.92 ng min-1 rat-1 and 15 ng min-1 rat-1
CC[C@H](C)[C@H](NC(=O)[C@@H]1CCCN1C(=O)[C@H](Cc1c[nH]cn1)NC(=O)[C@@H](NC(=O)[C@H](Cc1ccc(O)cc1)NC(=O)C(C)(C)NC(=O)[C@H](CCCN=C(N)N)NC(=O)CNC)[C@@H](C)CC)C(=O)O (H-[Sar]R[Aib]YIHPI-OH)	3%	7	0%	50	
CC(C)[C@H](NC(=O)[C@H](Cc1ccc(O)cc1)NC(=O)C1(NC(=O)[C@H](CCCN=C(N)N)NC(=O)[C@@H](N)CC(=O)O)CCCC1)C(=O)N[C@@H](Cc1c[nH]cn1)C(=O)NC1(C(=O)N[C@@H](Cc2ccccc2)C(=O)O)CCCC1 (H-DR[Ac5c]YVH[Ac5c]F-OH)	1.5%				
CC[C@H](C)[C@H](NC(=O)[C@@H]1CCCN1C(=O)[C@H](Cc1c[nH]cn1)NC(=O)[C@@H](NC(=O)[C@H](Cc1ccc(O)cc1)NC(=O)[C@H](C)NC(=O)[C@H](CCCN=C(N)N)NC(=O)CNC)[C@@H](C)CC)C(=O)O (H-[Sar]RAYIHPI-OH)	7.5%	8.3	0%	25	
CC[C@H](C)[C@H](NC(=O)[C@H](Cc1ccc(O)cc1)NC(=O)C(C)(C)NC(=O)[C@H](CCCN=C(N)N)NC(=O)[C@@H](N)CC(=O)O)C(=O)N[C@@H](Cc1c[nH]cn1)C(=O)N1CCC[C@H]1C(=O)N[C@@H](Cc1ccccc1)C(=O)O (H-DR[Aib]YIHPF-OH)	1%				
CC[C@H](C)[C@H](NC(=O)[C@H](Cc1ccc(O)cc1)NC(=O)C1(NC(=O)[C@H](CCCN=C(N)N)NC(=O)[C@@H](N)CC(=O)O)CCCC1)C(=O)N[C@@H](Cc1c[nH]cn1)C(=O)N1CCC[C@H]1C(=O)N[C@@H](Cc1ccccc1)C(=O)O (H-DR[Ac5c]YIHPF-OH)	2%				
CC(C)[C@H](NC(=O)[C@H](Cc1ccc(O)cc1)NC(=O)C1(NC(=O)[C@H](CCCN=C(N)N)NC(=O)[C@@H](N)CC(=O)O)CCCC1)C(=O)N[C@@H](Cc1c[nH]cn1)C(=O)N(C)[C@@H](C)C(=O)N[C@@H](Cc1ccccc1)C(=O)O (H-DR[Ac5c]YVH[NMeA]F-OH)	22%				
CC[C@H](C)[C@H](NC(=O)[C@@H]1CCCN1C(=O)[C@H](Cc1c[nH]cn1)NC(=O)[C@@H]1CCCN1C(=O)[C@H](Cc1ccc(O)cc1)NC(=O)[C@@H](NC(=O)[C@H](CCCN=C(N)N)NC(=O)CNC)C(C)C)C(=O)O (H-[Sar]RVYPHPI-OH)		8.7	0%	20	
CC[C@H](C)[C@H](NC(=O)[C@@H]1CSCN1C(=O)[C@H](Cc1c[nH]cn1)NC(=O)[C@@H](NC(=O)[C@H](Cc1ccc(O)cc1)NC(=O)[C@@H](NC(=O)[C@H](CCCN=C(N)N)NC(=O)CNC)C(C)C)[C@@H](C)CC)C(=O)O					ID50 (Rattus norvegicus [5]): 12.5 ng min-1 rat-1; pA2 (Rattus norvegicus [6]): 7.2
CC[C@H](C)[C@H](NC(=O)[C@H](Cc1ccc(O)cc1)NC(=O)[C@H](C)NC(=O)[C@H](CCCN=C(N)N)NC(=O)[C@@H](N)CC(=O)O)C(=O)N[C@@H](Cc1c[nH]cn1)C(=O)N1CCC[C@H]1C(=O)N[C@@H](Cc1ccccc1)C(=O)O (H-DRAYIHPF-OH)	80.5%				
CC[C@H](C)[C@H](NC(=O)[C@H](Cc1ccc(O)cc1)NC(=O)[C@@H]1CCCN1C(=O)[C@H](CCCN=C(N)N)NC(=O)[C@@H](N)CC(=O)O)C(=O)N[C@@H](Cc1c[nH]cn1)C(=O)N1CCC[C@H]1C(=O)N[C@@H](Cc1ccccc1)C(=O)O (H-DRPYIHPF-OH)	53%				
CC[C@H](C)[C@H](NC(=O)[C@@H]1CCCN1C(=O)[C@H](Cc1c[nH]cn1)NC(=O)C1(NC(=O)[C@H](Cc2ccc(O)cc2)NC(=O)[C@@H](NC(=O)[C@H](CCCN=C(N)N)NC(=O)CNC)C(C)C)CCCC1)C(=O)O (H-[Sar]RVY[Ac5c]HPI-OH)		8.3	0%	10	
